From ChEMBL document CHEMBL4354843, “Structure-Based Design of a Potent and Selective Covalent Inhibitor for SRC Kinase That Targets a P-Loop Cysteine” (J Med Chem, 2020) come the findings set out here.

The target of test [1] is Mitogen-activated protein kinase 10 (Homo sapiens) (UniProt P53779). Description: Binding affinity to wild-type human partial length JNK3 (V28 to Q422 residues) expressed in mammalian expression system assessed as residual binding level at 1 uM by Kinomescan method relative to control.
The target of test [2] is Activin receptor type-2A (Homo sapiens) (UniProt P27037). Description: Binding affinity to wild-type human ACVR2A (V171 to T499 residues) expressed in bacterial expression system assessed as residual binding level at 1 uM by Kinomescan method relative to control. Put shortly:
(§1)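 Active-site-directed KinomeScan competition binding panel covering 468 kinases, compound tested at 1 μM. Each readout is the kinase signal remaining with compound, expressed as a percentage of the DMSO control. […]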

For test [3], the target named is Tyrosine-protein kinase ABL2 (Homo sapiens) (UniProt P42684). Description: Binding affinity to wild-type human ABL2 (A248 to G542 residues) expressed in bacterial expression system assessed as residual binding level at 1 uM by Kinomescan method relative to control. The essentials:
(§2)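 KinomeScan, an active site-directed competition binding panel of 468 kinases. The test compound was at 1 μM. The readout is remaining kinase binding as a percentage of the DMSO control. Scores above 35% were treated as weak binding and not listed.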

Test [4] deals with Serine/threonine-protein kinase PLK4 (Homo sapiens) (UniProt O00444). Description: Binding affinity to wild-type human partial length PLK4 (M1 to S273 residues) expressed in mammalian expression system assessed as residual binding level at 1 uM by Kinomescan method relative to control.
The test system of test [5] is Proto-oncogene tyrosine-protein kinase receptor Ret (Homo sapiens), P07949 [M918T]. Nature of the test: Binding affinity to human partial length RET M918T mutant (E713 to D1014 residues) expressed in bacterial expression system assessed as residual binding level at 1 uM by Kinomescan method relative to control. The essentials:
(§3)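 KinomeScan active site-directed competition binding panel (468 kinases), compound tested at 1 μM. Result expressed as remaining kinase signal versus DMSO control (percent of control).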

For test [6], the target named is TGF-beta receptor type-2 (Homo sapiens) (UniProt P37173). Description: Binding affinity to wild-type human partial length TGFBR2 (I218 to K567 residues) expressed in bacterial expression system assessed as residual binding level at 1 uM by Kinomescan method relative to control.
For test [7], the target named is Serine/threonine-protein kinase N2 (Homo sapiens) (UniProt Q16513). Nature of the test: Binding affinity to wild-type human partial length PKN2 (E634 to C984 residues) expressed in bacterial expression system assessed as residual binding level at 1 uM by Kinomescan method relative to control.
The target in test [8] is Vascular endothelial growth factor receptor 1 (Homo sapiens) (UniProt P17948). Description: Binding affinity to wild-type human partial length FLT1 (R781 to F1239 residues) expressed in bacterial expression system assessed as residual binding level at 1 uM by Kinomescan method relative to control.
In test [9] the target is Dual specificity mitogen-activated protein kinase kinase 3 (Homo sapiens) (UniProt P46734). Description: Binding affinity to wild-type human full length MEK3 (M1 to S318 residues) expressed in mammalian expression system assessed as residual binding level at 1 uM by Kinomescan method relative to control. The essentials:
as §2

In test [10] the target is Atypical kinase COQ8B, mitochondrial (Homo sapiens) (UniProt Q96D53). Description: Binding affinity to wild-type human full length ADCK4 (M1 to S544 residues) expressed in bacterial expression system assessed as residual binding level at 1 uM by Kinomescan method relative to control. The essentials:
as §1

Test [11] concerns the target Tyrosine-protein kinase Fes/Fps (Homo sapiens) (UniProt P07332). Nature of the test: Binding affinity to wild-type human partial length FES (I527 to R822 residues) expressed in bacterial expression system assessed as residual binding level at 1 uM by Kinomescan method relative to control.
For test [12], the system named is Receptor-type tyrosine-protein kinase FLT3 (Homo sapiens), P36888 [UNDEFINED MUTATION]. Description: Binding affinity to human partial length FLT3 ITD/D835V double mutant expressed in bacterial expression system assessed as residual binding level at 1 uM by Kinomescan method relative to control. Put shortly: as §3
For test [13], the target named is Casein kinase I isoform delta (Homo sapiens) (UniProt P48730). Description: Binding affinity to wild-type human full length CSNK1D (M1 to K409 residues) expressed in bacterial expression system assessed as residual binding level at 1 uM by Kinomescan method relative to control. The essentials: as §1
Test [14] concerns the target Serine/threonine-protein kinase NLK (Homo sapiens) (UniProt Q9UBE8). Description: Binding affinity to wild-type human full length NLK (M13 to E527 residues) expressed in bacterial expression system assessed as residual binding level at 1 uM by Kinomescan method relative to control. The essentials: as §2
For test [15], the target named is Ribosomal protein S6 kinase alpha-5 (Homo sapiens) (UniProt O75582). Nature of the test: Binding affinity to wild-type human partial length C-terminal RPS6KA5 kinase domain 2 (V390 to T718 residues) expressed in bacterial expression system assessed as residual binding level at 1 uM by Kinomescan method relative to control.
Test [16] deals with Serine/threonine-protein kinase Sgk3 (Homo sapiens) (UniProt Q96BR1). Nature of the test: Binding affinity to wild-type human partial length SGK3 (M119 to L496 residues) expressed in mammalian expression system assessed as residual binding level at 1 uM by Kinomescan method relative to control. The essentials:
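Active site-directed competition binding panel (KinomeScan, 468 kinases). Test compound at 1 μM. Read-out is kinase binding remaining versus DMSO control, expressed as percent of control. Scores above 35% are treated as weak binding.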

Test [17] deals with Mitogen-activated protein kinase kinase kinase 2 (Homo sapiens) (UniProt Q9Y2U5). Description: Binding affinity to wild-type human partial length MAP3K2 (S315 to H619 residues) expressed in mammalian expression system assessed as residual binding level at 1 uM by Kinomescan method relative to control. The essentials:
(§4)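 Active-site-directed competition binding panel of 468 kinases (KinomeScan), compound at 1 μM. The read-out is kinase remaining bound, given as a percentage of the DMSO control. […]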

Test [18] addresses Dual specificity mitogen-activated protein kinase kinase 6 (Homo sapiens) (UniProt P52564). Nature of the test: Binding affinity to wild-type human partial length MEK6 (K36 to D334 residues) expressed in bacterial expression system assessed as residual binding level at 1 uM by Kinomescan method relative to control. The essentials:
as §4

Test [19] addresses Serine/threonine-protein kinase PAK 4 (Homo sapiens) (UniProt O96013). Description: Binding affinity to wild-type human partial length PAK4 (Q144 to R438 residues) expressed in bacterial expression system assessed as residual binding level at 1 uM by Kinomescan method relative to control.
Test [20] deals with Wee1-like protein kinase (Homo sapiens) (UniProt P30291). Nature of the test: Binding affinity to wild-type human partial length WEE1 (M291 to K575 residues) expressed in bacterial expression system assessed as residual binding level at 1 uM by Kinomescan method relative to control.
The target of test [21] is Leukocyte tyrosine kinase receptor (Homo sapiens) (UniProt P29376). Description: Binding affinity to wild-type human partial length LTK (P422 to S744 residues) expressed in bacterial expression system assessed as residual binding level at 1 uM by Kinomescan method relative to control.

Chain of Tyrosine-protein kinase Fes/Fps (Homo sapiens) (P07332 whole entry, the tested form may be a part): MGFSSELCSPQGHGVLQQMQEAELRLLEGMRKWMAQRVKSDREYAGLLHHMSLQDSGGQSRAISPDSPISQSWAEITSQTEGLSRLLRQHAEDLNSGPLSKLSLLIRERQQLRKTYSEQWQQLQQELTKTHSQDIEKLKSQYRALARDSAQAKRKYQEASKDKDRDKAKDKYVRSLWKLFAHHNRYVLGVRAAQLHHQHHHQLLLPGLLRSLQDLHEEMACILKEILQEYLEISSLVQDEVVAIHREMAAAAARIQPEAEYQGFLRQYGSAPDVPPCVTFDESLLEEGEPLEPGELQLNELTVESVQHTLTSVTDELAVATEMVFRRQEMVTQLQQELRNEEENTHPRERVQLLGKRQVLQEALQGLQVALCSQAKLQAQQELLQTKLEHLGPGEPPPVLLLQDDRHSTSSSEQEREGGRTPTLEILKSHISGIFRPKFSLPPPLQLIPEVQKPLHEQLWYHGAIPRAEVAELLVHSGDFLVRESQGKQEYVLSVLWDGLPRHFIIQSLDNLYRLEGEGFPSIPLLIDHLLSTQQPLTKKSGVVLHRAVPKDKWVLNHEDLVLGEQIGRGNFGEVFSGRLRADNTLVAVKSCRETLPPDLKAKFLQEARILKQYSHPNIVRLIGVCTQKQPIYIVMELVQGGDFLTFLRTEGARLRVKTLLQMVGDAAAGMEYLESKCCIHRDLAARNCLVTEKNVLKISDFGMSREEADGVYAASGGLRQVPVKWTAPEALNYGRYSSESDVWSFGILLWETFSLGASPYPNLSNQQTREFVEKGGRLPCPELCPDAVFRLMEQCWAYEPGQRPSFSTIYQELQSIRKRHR
Chain of Serine/threonine-protein kinase NLK (Homo sapiens) (Q9UBE8 whole entry, the tested form may be a part): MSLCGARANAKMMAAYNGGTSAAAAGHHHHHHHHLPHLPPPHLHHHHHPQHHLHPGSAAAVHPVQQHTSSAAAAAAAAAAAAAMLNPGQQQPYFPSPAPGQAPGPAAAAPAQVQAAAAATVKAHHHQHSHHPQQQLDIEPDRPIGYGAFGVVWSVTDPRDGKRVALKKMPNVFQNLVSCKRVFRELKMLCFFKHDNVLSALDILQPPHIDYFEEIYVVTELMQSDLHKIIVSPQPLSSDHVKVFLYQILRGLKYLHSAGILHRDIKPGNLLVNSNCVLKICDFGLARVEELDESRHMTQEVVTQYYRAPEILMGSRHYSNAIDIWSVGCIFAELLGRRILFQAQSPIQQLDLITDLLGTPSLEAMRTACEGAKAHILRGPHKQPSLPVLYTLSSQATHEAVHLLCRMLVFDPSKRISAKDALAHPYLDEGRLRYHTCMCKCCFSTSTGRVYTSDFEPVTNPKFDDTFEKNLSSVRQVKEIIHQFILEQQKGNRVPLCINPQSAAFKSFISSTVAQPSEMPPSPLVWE
Chain of Mitogen-activated protein kinase kinase kinase 2 (Homo sapiens) (Q9Y2U5 whole entry, the tested form may be a part): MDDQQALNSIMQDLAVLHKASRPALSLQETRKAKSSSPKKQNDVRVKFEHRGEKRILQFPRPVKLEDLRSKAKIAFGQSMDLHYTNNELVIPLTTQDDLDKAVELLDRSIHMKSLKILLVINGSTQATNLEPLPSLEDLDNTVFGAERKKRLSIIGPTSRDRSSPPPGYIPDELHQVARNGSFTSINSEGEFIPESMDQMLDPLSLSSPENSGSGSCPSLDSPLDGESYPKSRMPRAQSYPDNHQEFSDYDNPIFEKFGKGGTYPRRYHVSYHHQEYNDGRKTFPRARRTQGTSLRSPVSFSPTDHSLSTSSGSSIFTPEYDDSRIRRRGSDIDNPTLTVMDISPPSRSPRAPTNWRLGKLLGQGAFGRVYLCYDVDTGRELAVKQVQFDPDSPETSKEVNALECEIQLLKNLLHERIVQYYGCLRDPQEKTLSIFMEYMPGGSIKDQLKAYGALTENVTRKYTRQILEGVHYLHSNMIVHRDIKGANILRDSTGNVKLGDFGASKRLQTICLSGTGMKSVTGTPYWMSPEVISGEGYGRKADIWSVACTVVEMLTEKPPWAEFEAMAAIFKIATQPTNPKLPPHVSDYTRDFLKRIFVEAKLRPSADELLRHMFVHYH
Chain of Serine/threonine-protein kinase PAK 4 (Homo sapiens) (O96013 whole entry, looked up, the tested form may be a part): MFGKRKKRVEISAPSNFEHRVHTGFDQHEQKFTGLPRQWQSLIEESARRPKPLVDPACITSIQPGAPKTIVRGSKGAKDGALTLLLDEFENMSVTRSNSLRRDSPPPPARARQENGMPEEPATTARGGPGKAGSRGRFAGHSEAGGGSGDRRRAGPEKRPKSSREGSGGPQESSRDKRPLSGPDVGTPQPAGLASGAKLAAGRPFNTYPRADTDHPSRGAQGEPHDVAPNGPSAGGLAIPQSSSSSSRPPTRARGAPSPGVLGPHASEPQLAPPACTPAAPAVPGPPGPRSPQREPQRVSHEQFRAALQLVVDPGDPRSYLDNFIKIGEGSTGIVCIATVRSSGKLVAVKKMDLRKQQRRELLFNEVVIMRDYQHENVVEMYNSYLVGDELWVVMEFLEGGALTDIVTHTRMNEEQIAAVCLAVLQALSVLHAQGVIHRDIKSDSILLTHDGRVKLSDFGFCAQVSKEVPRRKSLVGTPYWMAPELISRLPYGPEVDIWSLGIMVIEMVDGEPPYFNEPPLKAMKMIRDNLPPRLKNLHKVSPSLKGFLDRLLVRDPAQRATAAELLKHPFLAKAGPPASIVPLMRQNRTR
Chain of Serine/threonine-protein kinase N2 (Homo sapiens) (Q16513 whole entry, looked up, the tested form may be a part): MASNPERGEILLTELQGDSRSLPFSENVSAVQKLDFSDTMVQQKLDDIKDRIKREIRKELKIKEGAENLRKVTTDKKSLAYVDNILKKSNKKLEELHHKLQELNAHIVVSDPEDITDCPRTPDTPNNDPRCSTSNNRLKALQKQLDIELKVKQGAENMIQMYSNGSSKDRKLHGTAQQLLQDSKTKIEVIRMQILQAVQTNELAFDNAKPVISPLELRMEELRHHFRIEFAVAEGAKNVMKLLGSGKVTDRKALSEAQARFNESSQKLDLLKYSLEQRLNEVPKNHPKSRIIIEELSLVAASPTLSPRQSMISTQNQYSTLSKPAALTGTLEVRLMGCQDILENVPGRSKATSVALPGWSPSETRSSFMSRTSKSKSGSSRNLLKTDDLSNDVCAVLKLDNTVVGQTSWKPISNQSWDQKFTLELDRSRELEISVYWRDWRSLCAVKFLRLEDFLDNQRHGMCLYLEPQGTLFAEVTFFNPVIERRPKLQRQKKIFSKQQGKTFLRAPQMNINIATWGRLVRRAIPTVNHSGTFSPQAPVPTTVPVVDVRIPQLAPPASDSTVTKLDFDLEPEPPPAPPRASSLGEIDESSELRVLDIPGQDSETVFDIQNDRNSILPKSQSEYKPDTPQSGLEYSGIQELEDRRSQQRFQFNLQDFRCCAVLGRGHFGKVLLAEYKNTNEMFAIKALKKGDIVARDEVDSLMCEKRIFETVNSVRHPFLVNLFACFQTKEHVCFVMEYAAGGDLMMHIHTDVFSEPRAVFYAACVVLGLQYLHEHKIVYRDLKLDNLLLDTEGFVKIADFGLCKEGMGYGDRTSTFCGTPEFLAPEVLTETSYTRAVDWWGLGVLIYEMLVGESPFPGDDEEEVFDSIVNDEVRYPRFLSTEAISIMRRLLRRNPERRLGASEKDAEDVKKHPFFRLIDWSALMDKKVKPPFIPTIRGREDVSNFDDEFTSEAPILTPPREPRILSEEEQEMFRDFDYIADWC
Chain of Serine/threonine-protein kinase Sgk3 (Homo sapiens) (Q96BR1 whole entry, the tested form may be a part): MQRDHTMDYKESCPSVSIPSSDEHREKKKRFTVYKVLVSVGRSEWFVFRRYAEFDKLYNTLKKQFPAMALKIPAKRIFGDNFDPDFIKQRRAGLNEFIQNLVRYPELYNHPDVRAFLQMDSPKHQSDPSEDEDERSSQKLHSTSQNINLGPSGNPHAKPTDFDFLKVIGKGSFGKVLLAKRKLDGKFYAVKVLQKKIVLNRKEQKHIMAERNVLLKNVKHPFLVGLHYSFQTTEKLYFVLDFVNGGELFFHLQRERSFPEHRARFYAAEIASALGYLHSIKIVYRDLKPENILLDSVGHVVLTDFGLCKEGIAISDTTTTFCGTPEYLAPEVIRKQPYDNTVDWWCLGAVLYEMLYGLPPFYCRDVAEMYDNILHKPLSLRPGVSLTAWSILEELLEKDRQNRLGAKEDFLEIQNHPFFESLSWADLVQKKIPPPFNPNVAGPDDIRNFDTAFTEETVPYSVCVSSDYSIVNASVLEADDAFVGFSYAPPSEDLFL
Chain of Dual specificity mitogen-activated protein kinase kinase 6 (Homo sapiens) (P52564 whole entry, the tested form may be a part): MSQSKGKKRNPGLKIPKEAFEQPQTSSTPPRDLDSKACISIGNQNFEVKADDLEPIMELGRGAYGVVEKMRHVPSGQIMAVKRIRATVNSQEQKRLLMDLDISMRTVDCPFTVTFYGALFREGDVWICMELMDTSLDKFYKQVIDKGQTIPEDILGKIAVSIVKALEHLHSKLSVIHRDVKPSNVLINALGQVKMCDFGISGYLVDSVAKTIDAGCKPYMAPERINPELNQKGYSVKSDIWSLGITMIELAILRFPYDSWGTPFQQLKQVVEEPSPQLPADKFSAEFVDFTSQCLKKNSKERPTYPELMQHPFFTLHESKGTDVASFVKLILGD
Chain of Activin receptor type-2A (Homo sapiens) (P27037 whole entry, the tested form may be a part): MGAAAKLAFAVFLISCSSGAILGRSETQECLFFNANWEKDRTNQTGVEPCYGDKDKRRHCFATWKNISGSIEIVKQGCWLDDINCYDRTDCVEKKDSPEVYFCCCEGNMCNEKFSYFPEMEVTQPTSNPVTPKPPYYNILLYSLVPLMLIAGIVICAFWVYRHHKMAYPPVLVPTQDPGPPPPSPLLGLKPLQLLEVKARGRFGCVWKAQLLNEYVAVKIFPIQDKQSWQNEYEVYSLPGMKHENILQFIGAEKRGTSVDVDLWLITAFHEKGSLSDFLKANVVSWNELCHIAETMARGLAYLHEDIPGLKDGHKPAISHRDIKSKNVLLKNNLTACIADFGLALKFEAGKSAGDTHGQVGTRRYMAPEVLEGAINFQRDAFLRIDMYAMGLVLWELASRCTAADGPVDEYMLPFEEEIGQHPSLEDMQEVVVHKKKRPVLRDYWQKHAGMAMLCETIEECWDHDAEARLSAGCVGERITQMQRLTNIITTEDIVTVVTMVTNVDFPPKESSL

Take `C=CC(=O)Nc1ccccc1Nc1nc(Nc2ccc(N3CCN(C)CC3)cc2)ncc1C(=O)Nc1c(C)cccc1Cl`: the Activity in [1] was 100%; in test [2], 100%; in test [3] it was 0.35%; in [4], 92%; in [5], 87%; in test [6] it was 100%. For the same compound, the Activity was 100% in [7]; 100% in [8]; 69% in test [9]; 100% in [10]; 100% in [11]; 89% in test [12]. Besides, the Activity in test [13] turned out to be 100%; in test [14] it was 76%; in test [15], 100%; in test [16] it was 86%; in test [17] it was 94%; in [18] it was 99%. For the same compound, the Activity in test [19], in [20] and in test [21] was 100% in each case.
